Compound activity from PubChem.
The list is not random: actives were taken first. Their share in the collection is about 2.3%.
p-CIP stab down: lowers stability of the mouse p/CIP coactivator protein. Q05BA5. F442A p/CIP-EGFP cells, EGFP fluorescence, 16 h. decrease of EGFP signal, % at 10 µM. 290,000 tested, 0.01% active. AID 1984;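 active = EGFP signal decrease of at least 30% at 10 µM or well 3 SD below plate mean, unless failing retest; inactive = the rest, including hits failing retest or dose response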
CHT allo act: allosteric activators of human choline transporter CHT; CHT-expressing cells, membrane potential dye, choline EC20; hits give high values; LV-AA mutant CHT in HEK293 cells; B-score at 10 µM; 310,000 tested, 0.49% active; Q9GZV3;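 active = initial fluorescence not abnormally high and integrated response B-score, plate-corrected, over 3 SD above library mean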
CHT inh: inhibitors of human choline transporter CHT; B-score at 10 µM; 310,000 tested, 0.86% active; Q9GZV3; CHT-expressing cells, membrane potential dye, choline response; hits give low values;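 active = B-score over 3 SD under the library average, and starting fluorescence ratio not unusually high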;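 note: choline stimulus applied at its EC90 after an EC20 pre-addition; B-score computed on integrated fluorescence ratio after choline addition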
GPR7 antag: blocks human GPR7 receptor signaling; 290,000 tested, 1.1% active; P48145; GPR7-expressing cells, fluorescence antagonist assay; inhibition, % at 4.4 µM; in the data active = inhibition above about 16%, passing the limit was not always enough;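 note: cells stimulated with the agonist NPW; 0% = agonist with vehicle and 100% = vehicle without agonist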
Pemphigus Ab inh: blocks pemphigus antibody binding to human desmoglein-3; DSG3-coupled beads, scFv-anti-DSG3-GFP binding, flow cytometry; hits give low values; binding (percent of control), % at 10 µM; 310,000 tested, 0.48% active; AID 588358;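 active = binding more than 3 SD below its plate's average and above zero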;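 note: hits lower antibody fragment binding to DSG3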
T cell modulator: T cell immune modulators affecting CD8 T cell-vesicle binding | 2C CD8+ T cell-vesicle binding, flow cytometry; hits give low values | response (vesicle binding), % at 7 µM | 330,000 tested, 0.068% active;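 active = response, share of CD8 T cells binding vesicles, and their 90th percentile fluorescence all below set limits, cut at about 80% in these data, passing the limit was not always enough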;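 note: values below 100% mean blocked vesicle binding to the CD8+ T cells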
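System: murine 2C transgenic CD8+ T lymphocytes; also added: QL9-loaded Drosophila micro-vesicles; times: binding 1.5 h at 37 °C; measured by: flow cytometry, PE anti-B7-1 (FL2) versus Alexa647 anti-CD8 (FL8), PFA-fixed; control set: Peptide-free naked vesicles (low) and QL9 vesicles with 0.7% DMSO vehicle (high)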
CHT inh conf: confirmation of human choline transporter CHT inhibitors; shares compounds with CHT inh; CHT-expressing cells, choline membrane potential dye; LV-to-AA substituted CHT, HEK293 cells; CHT activity remaining % of control (hits give low values), % at 10 µM; AID 493221; 2,400 tested, 70% active;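 active = choline transporter activity left, mean of duplicates at 10 µM, below buffer-only control mean minus 3 SD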;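 note: depolarization triggered by choline at its EC90 following an EC20 pre-addition; 0% = hemicholinium-3 full block and 100% = buffer-only control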
HEK293 CHT ctr: activity in parental HEK293 cells lacking CHT; shares compounds with CHT inh; membrane potential dye, choline response; active = decrease or increase beyond buffer ±3SD; membrane potential ratio readout (active if shifted either direction beyond buffer ±3SD; no single direction) at 10 µM; 2,400 tested, 4% active; AID 493222;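 note: parental cells lack the transporter so any hit is non-specific; ratio is peak minus trough fluorescence over baseline after EC90 choline challenge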
* hit, by the source's call; i = inactive; nt = no result shown.

SMILES | p-CIP stab down | CHT allo act | CHT inh | GPR7 antag | Pemphigus Ab inh | T cell modulator | CHT inh conf | HEK293 CHT ctr
Cn1c(C(=O)O)c(C=O)c2ccccc21 | 0 | i | -6.7* | -10 | 105 | 471 | i | i
O=C(c1ccc(CN2CCc3ccccc3C2)cc1)N1CCN(c2ccc(F)cc2)CC1 | nt | i | -5* | -6 | 116 | 167 | i | i
COc1ccc(C(=O)NC2CCN(C(=S)Nc3ccc(C)cc3)CC2)cc1 | -4 | i | i | -9 | 94 | 376 | nt | nt
CCOC(=O)c1oc2nc(C(C)C)c3c(c2c1N)CCC3 | -15 | i | -5.2* | -2 | 109 | 470 | 40%* | i
O=C(CSc1nc2ccccc2c(=O)n1C1CC1)NCc1ccccc1 | -2 | i | -5.1* | -13 | nt | 452 | 67%* | i
CC1CCCN(C(=O)C2CCN(S(=O)(=O)c3cccs3)CC2)C1 (centres undefined) | nt | nt | nt | nt | 97 | nt | nt | nt
Cc1c(CCOC(=O)c2ccccc2)sc[n+]1Cc1ccccc1 | 3 | i | i | -7 | 122 | 428 | nt | nt
O=C(OCCCOc1ccc(F)cc1)c1ccc(O)cc1O | -10 | i | -6* | -6 | 100 | 370 | 49%* | i
CC(Oc1ccc(Cl)cc1)C(=O)NNC(=S)NC(=O)c1ccco1 (centres undefined) | -3 | i | -6.5* | 7 | 105 | 273 | 58%* | i
COc1ccc(N2CCN(CC(=O)Nc3c(C)cc(C)cc3C)CC2)cc1 | 0 | i | -6.1* | -8 | 114 | 711 | 53%* | i
CC1CCN(CC(O)COc2ccc(OCC(O)CN3CCC(C)CC3)cc2)CC1 (centres undefined) | 5 | i | -10* | -2 | 107 | 252 | 5.8%* | i
CN(C(=O)CSc1nncc2ccccc12)c1ccccc1 | nt | nt | nt | nt | nt | 464 | nt | nt
O=C(COc1ccccc1)N1CCN(c2nnc(-c3ccccc3)c3ccccc23)CC1 | 18 | i | -5.2* | -1 | nt | 206 | i | i
CCCCCCNC(=O)c1cccc(-c2ccc(C)c3ccccc23)n1 | -19 | i | -12* | -13 | 101 | 183 | i | i
Cc1ccc(NC(=O)CSc2nnc3n2CCCCC3)cc1S(=O)(=O)N1CCOCC1 | nt | nt | nt | nt | 96 | nt | nt | nt
COc1cc(C(CCN2CCCCC2)c2c(OC)cc(OC)c3c(-c4ccccc4)cc(=O)oc23)cc(OC)c1OC (centres undefined) | -11 | i | -8.1* | nt | 106 | nt | 44%* | i
FC(F)(F)c1cccc(N2Cc3ccccc3C2)c1 | 2 | i | i | 0 | 93 | 389 | nt | nt
Cc1ccc2c(c1)N(CC(=O)NCCCN1CCOCC1)C(=O)C(C(C)C)O2 (centres undefined) | nt | i | i | nt | 96 | 39 | nt | nt
N#C/C(=N/Nc1ccc(OC(F)(F)F)cc1)C(N)=S | 0 | i | -11* | 8 | 101 | 342 | 30%* | i
Cc1c(NC(=S)NC(=O)c2ccc(-c3ccc(Cl)cc3)o2)cccc1C(=O)O | 7 | i | -8.8* | 1 | 98 | 420 | 55%* | i
CN(Cc1ccccc1)C(=O)c1ccc(NC(=O)Cc2ccc(NC(=O)C3CCN(C(=O)c4ccccc4)CC3)cc2)cc1 | nt | nt | nt | nt | 98 | nt | nt | nt
O=[N+]([O-])c1cc([N+](=O)[O-])c2cccnc2c1Oc1ccccc1O | -15 | i | -7* | -7 | 114 | 414 | 45%* | i
O=C(COC(=O)C1(c2ccccc2F)CCCC1)N1CCN(C(=O)c2ccco2)CC1 | -3 | i | -5.4* | -11 | 101 | 320 | 68%* | i
Cc1ccc(NC(=C(C#N)C#N)c2ccccc2)cc1 | nt | nt | nt | nt | 101 | nt | nt | nt
CCc1nnc(NC(=O)c2ccc3c(=O)n4c(nc3c2)CCC4)s1 | nt | nt | nt | nt | 101 | nt | nt | nt
SMILES | p-CIP stab down | CHT allo act | CHT inh | GPR7 antag | Pemphigus Ab inh | T cell modulator | CHT inh conf | HEK293 CHT ctr
Cc1ccc2c(c1)C1CN(C)CCC1N2C(=O)c1ccccc1NS(=O)(=O)c1cccc(C(F)(F)F)c1 (centres undefined) | -5 | i | -6.9* | 9 | 130 | 338 | 37%* | i
Cc1ccc(S(=O)(=O)NC(=O)COc2cc(C)ccc2C(C)C)cc1 | 3 | i | -5.9* | -11 | 86 | i | 50%* | i
CC1CCCCC1NC(=O)Cn1nc(-c2ccccc2)ccc1=O (centres undefined) | -7 | i | -5.4* | 4 | 101 | 180 | 64%* | i
COc1cc(/C=C2/S/C(=N/S(=O)(=O)Cc3ccccc3)NC2=O)c([N+](=O)[O-])cc1OC | -24 | i | -6.3* | -9 | 103 | 155 | 37%* | i
C[C@@H]1CN([C@@H](C)CO)C(=O)c2cc(C3=CCCCC3)cnc2O[C@H]1CN(C)C(=O)Nc1cccc(F)c1 | nt | nt | nt | nt | 97 | nt | nt | nt
CC(C)CC(=NNC(=O)c1ccncc1)c1cc(Cl)ccc1O | nt | nt | nt | nt | 98 | nt | nt | nt
O=c1oc2ccccc2c(O)c1Cc1cc(Cl)c2cccnc2c1O | -1 | i | -7.3* | 4 | 95 | 307 | 69%* | i
CC(C)CC1C(=O)N(Cc2cn(CC3CCCCC3)nn2)CCS(=O)(=O)N1Cc1ccc(-c2ccncc2)cc1 (centres undefined) | nt | nt | nt | nt | 101 | nt | nt | nt
CCCn1c2ccccc2c2cnn(CC(=O)OC)c(=O)c21 | 1 | i | -5.8* | -20 | 93 | i | 24%* | i
COc1cccc(NC2=C(NCCO)C(=O)c3ccccc3C2=O)c1 | 20 | i | i | -2 | 101 | 261 | nt | nt
NCCCn1c(C(=O)c2ccc(Cl)cc2)c2ccc(C(F)(F)F)cc2[n+]1[O-] | nt | i | -5.1* | nt | 110 | 133 | 31%* | 2.2*
COc1cc(/C=N/Nc2ccccn2)ccc1O | -12 | i | i | -16 | 106 | 400 | nt | nt
Cc1ccc(Nc2nnc(C3C(=O)N(C)C4(C)CC3c3cc(Br)ccc3O4)s2)cc1 (centres undefined) | -20 | i | -5.5* | 12 | 97 | 240 | i | i
Nc1nc(Cl)nc2c1ncn2[C@@H]1O[C@H](CO)[C@@H](O)[C@H]1O | -2 | i | -5.8* | -31 | 96 | 214 | 39%* | i
O=P(Cc1cccc2ccccc12)(c1ccccc1)c1ccccc1 | nt | nt | nt | nt | 86 | nt | nt | nt
CC1CCC(NC(=O)Cn2c3c(c(-c4ccccc4Cl)cc2=O)CCC3)CC1 (centres undefined) | 2 | i | -6.8* | -13 | 113 | 491 | 46%* | i
O=C1NC(=Nc2ccccc2Cl)S/C1=C\c1cccc([N+](=O)[O-])c1O | -2 | i | -5* | 13 | 117 | 153 | 38%* | i
